Bioassay records from PubChem.
LEDGF integ inh = blocks HIV-1 LEDGF/p75-dependent DNA integration; TR-FRET IN-LEDGF/p75 DNA integration, Eu/Cy5; inhibition, % at 3.7 µM; 370,000 tested, 0.64% active; AID 743269;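 active = inhibition above the screen-wide mean plus 3 SD, cut at about 13% in these data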;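 also: signal is the Cy5 over europium emission ratio at 671 and 618 nm; 0% = plate median of compound wells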
TDP2 absorb = TDP2 (human) inhibition, absorbance primary screen. O95551. recombinant TDP2, T5PNP hydrolysis, p-nitrophenol absorbance 415 nm. inhibition, % at 12.8 µM. 370,000 tested, 0.34% active. AID 720702;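 active = inhibition above the mean of all tested compounds plus 3 SD, set per campaign, cut at about 25% in these data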;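 also: 0% = DMSO with enzyme and 100% = buffer with substrate but no TDP2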
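test system = human TDP2 enzyme | input = TDP2 enzyme at 120 nM final | medium = 50 mM Tris-HCl pH 7.5 with Mg2+, KCl, DTT, BSA | also added = T5PNP substrate, 5 mM | times = 2 h at 37 °C | technique = epi absorbance | benchmarks = high control without enzyme, low control DMSO plus TDP2 | replication = each compound tested once, singlicate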
NSD2 HMT inh = blocks human histone methyltransferase NSD2 | NSD2 peptide methylation, AlphaScreen, 120 min | inhibition, % at 12.5 µM | 310,000 tested, 0.54% active | AID 743445; in the data active = inhibition above about 50%
UCH37 DUB inh = human UCH37 deubiquitinating enzyme inhibition. purified proteasome/UCH37, Ub-AMC cleavage fluorescence. Q9Y5K5. 330,000 tested, 0.33% active. inhibition, % (no concentration beside the values);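 active = mean inhibition over replicate wells above about 20%, limit read from the data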;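 also: 0% = compound-free wells with enzyme and 100% = wells lacking proteasome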
Target sequence (Q9Y5K5 whole entry, looked up): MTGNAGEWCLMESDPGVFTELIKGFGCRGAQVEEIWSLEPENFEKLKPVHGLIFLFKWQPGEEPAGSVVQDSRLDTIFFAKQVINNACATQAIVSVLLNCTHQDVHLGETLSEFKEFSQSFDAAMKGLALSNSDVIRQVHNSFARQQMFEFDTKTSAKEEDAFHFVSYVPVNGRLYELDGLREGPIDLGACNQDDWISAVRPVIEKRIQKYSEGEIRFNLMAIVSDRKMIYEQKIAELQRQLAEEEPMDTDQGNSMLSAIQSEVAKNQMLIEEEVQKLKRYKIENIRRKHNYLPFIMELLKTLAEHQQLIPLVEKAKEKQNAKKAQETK
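Material: Human UCH37 enzyme supplied as purified proteasome complex | Schedule: 30 min compound-proteasome preincubation then 25 min substrate reaction, room temperature | Detection: AMC fluorescence from Ub-AMC cleavage, excitation 355 nm, emission 460 nm | Benchmarks: Wells without proteasome as full block, compound-free enzyme plus substrate as uninhibited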
Casp6 inh = caspase-6 (human) enzyme inhibition | P55212 | inhibition, % at 12.5 µM | 350,000 tested, 0.53% active | purified caspase-6, Z-VEID-R110 cleavage fluorescence;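 active = mean inhibition across replicates at least about 35%, with every replicate also reaching that limit, limit read from the data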;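 also: 0% = median of neutral control wells and 100% = no fluorescence left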
Target sequence (P55212 24-179 limits assumed): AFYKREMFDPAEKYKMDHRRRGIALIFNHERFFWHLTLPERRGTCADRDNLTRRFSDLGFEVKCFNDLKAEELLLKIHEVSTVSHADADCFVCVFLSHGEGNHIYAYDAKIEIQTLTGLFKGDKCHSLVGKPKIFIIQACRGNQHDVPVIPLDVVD
Target sequence (P55212 194-293 limits assumed): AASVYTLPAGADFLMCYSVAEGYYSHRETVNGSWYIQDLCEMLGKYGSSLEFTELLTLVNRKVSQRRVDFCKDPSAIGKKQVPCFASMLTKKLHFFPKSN
IN multimer up = activates HIV-1 integrase multimerization in LEDGF counter-screen; shares compounds with LEDGF integ inh; TR-FRET HIV-1 integrase multimerization, biochemical; activation, % at 7.7 µM; 2,000 tested, 17% active; AID 1053131; in the data active = activation above about 8.9%
TR-FRET interf = TR-FRET optical interference, LEDGF/p75 integration counter-screen; shares compounds with LEDGF integ inh; TR-FRET optical interference counterscreen, HIV-1 IN multimerization; inhibition, % at 7.7 µM; 2,000 tested, under 10 active;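 active = inhibition above the mean over all tested compounds plus 3 SD, which no compound reached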;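 also: 0% = integrase with antibodies and DMSO and 100% = antibodies without integrase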
IN-LEDGF confirm = LEDGF/p75-dependent HIV-1 integration inhibition, confirmation; 2,000 tested, 36% active; TR-FRET LEDGF/p75-dependent HIV-1 integration, biochemical; inhibition, % at 3.7 µM; shares compounds with LEDGF integ inh; in the data active = inhibition above about 14%
Alpha artifact = interferes with AlphaScreen signal, flagging NSD2 false positives. 1,500 tested, 9.4% active. shares compounds with NSD2 HMT inh. AID 1053174. AC35, µM (doses to about 10 µM), without a hit: at the highest dose activity change, negative = signal loss. AlphaScreen artifact counterscreen, preloaded methylated H4 peptide; call rule not given here
Starred values were filed as active, the others as inactive; i = inactive; · = not tested or not shown. Only some compounds are listed: those with a hit (about 1.3% of all), similar ones and a draw of the others.

SMILES | LEDGF integ inh | TDP2 absorb | NSD2 HMT inh | UCH37 DUB inh | Casp6 inh | Alpha artifact | others
ON=Cc1ccc2noc(-c3ccc(Cl)cc3)c2c1 | · | · | · | -1 | · | ·
Cc1ccc(C=NNC(=O)c2nn(C)cc2Cl)cc1 | · | · | · | 0 | · | ·
Cc1ccc(C(=O)NC(=S)Nc2ccc(N3CCOCC3)cc2)cc1C | 1 | -17 | 3 | 2 | 6 | ·
O=C(O)C1Sc2[nH]c(=O)sc2C2c3cc(Cl)ccc3OC(=O)C12 (configuration not stated) | -4 | 9 | 24 | 1 | · | ·
Oc1ccc(NCc2cccc(OCc3ccc(F)cc3)c2)cc1 | 14* | 14 | 59* | -3 | 38* | -5% | IN multimer up=5;TR-FRET interf=-26;IN-LEDGF confirm=26*
COc1cc(/C=C2\C(=O)ON=C2c2ccc(Cl)cc2)ccc1O | -1 | 10 | 61* | 1 | 4 | -4%
Cc1ccccc1NC(=O)C(=O)NN=Cc1cccc(Br)c1 | · | · | · | 1 | · | ·
O=C(NCc1ccncc1)c1ccc(Oc2ccccc2)cc1 | 3 | 10 | -2 | 5 | 3 | ·
Cc1ccc(C=Nc2ccc(N(C)C)cc2)o1 | 15* | 14 | 4 | 8 | 33 | · | IN multimer up=1;TR-FRET interf=-2;IN-LEDGF confirm=4
COc1ccc(OC)c(C=Nc2c(-c3ccc(O)c(OC)c3)nc3ccccn23)c1 | · | · | · | -5 | · | ·
C=CCN1C(=O)C(CC(=O)Nc2ccccc2F)SC1=Nc1nccs1 (configuration not stated) | · | · | · | 4 | · | ·
CC(C)CNS(=O)(=O)c1ccccc1C(=O)N1CCCCC1 | -4 | -1 | -2 | 2 | · | ·
Cc1nc(S/C(=C\c2ccc(-c3ccc(C(=O)O)c(Cl)c3)o2)C(=O)O)n[nH]1 | 60* | 15 | · | 19 | 59* | · | IN multimer up=18*;TR-FRET interf=-92;IN-LEDGF confirm=32*
O=S(=O)(Nc1nc(-c2ccco2)c(-c2ccco2)s1)c1ccc(F)cc1F | 35* | 4 | 100* | · | 62* | 1% | IN multimer up=1;TR-FRET interf=-5;IN-LEDGF confirm=10
CCOC(=O)C1=C(N)n2c(s/c(=C/c3ccco3)c2=O)=C(C(=O)OC)C1c1ccco1 (configuration not stated) | 48* | 8 | 3 | · | · | · | IN multimer up=0;TR-FRET interf=-1;IN-LEDGF confirm=3
CCN(CC)Cc1c(O)c(Cl)cc2c(C)cc(=O)oc12 | 2 | -10 | 112* | i | 24 | -5%
COC(=O)CNC(=O)CNC(=O)c1nn(-c2ccc(OC)c(OC)c2)c(=O)c2ccccc12 | -1 | 9 | 0 | 4 | 0 | ·
CCn1c(C)cc(=S)c2ccccc21 | 6 | 12 | 104* | · | · | -18%
CSc1cnc2c(=O)n(C)c(=O)[nH]c2n1 | 1 | -11 | -1 | -318 | -3 | ·
CCN(C[C@H]1N[C@@](CC)(C(=O)OC)[C@H]2C(=O)N(Cc3ccccc3)C(=O)[C@@H]12)C(=O)Nc1ccc(OC)cc1 | -1 | 4 | · | 1 | -2 | ·
N#CCC(=O)c1sccc1-n1cccc1 | 5 | 4 | 92* | 1 | 19 | -5%
Cc1cc(SCC(=O)c2ccc(O)c(O)c2)nc2ccccc12 | -2 | -4 | 67* | 5 | 21 | -18%
O=C(O)c1cccc(-n2cccc2/C=C\[N+](=O)[O-])c1 | 32* | 18 | 69* | 3 | · | -2% | IN multimer up=3;TR-FRET interf=-15;IN-LEDGF confirm=6
CCN1C(=O)/C(=C\c2ccc(-c3ccc([N+](=O)[O-])cc3OC)o2)SC1=Nc1cccc(C(=O)O)c1 | 7 | 8 | 60* | 15 | 26 | -6%
O=C(COc1cccc2ccccc12)NN=Cc1ccco1 | · | · | · | 1 | · | ·
SMILES | LEDGF integ inh | TDP2 absorb | NSD2 HMT inh | UCH37 DUB inh | Casp6 inh | Alpha artifact | others
CN(C(=O)c1cccc(N2C(=O)C3C4C=CC(C4)C3C2=O)c1)C1CCCCC1 (configuration not stated) | 0 | -8 | -7 | 0 | -4 | ·
O=C(O)c1cccc(-n2cccc2/C=N/O)c1 | 9 | -4 | 52* | · | · | -10%
CC(=O)c1ccc(NC(=S)NC(=O)Cc2ccc(Cl)cc2)cc1 | 15* | 4 | -1 | 3 | -2 | · | IN multimer up=8;TR-FRET interf=-28;IN-LEDGF confirm=-3
CC1CN(Cc2cc(=O)n3ccsc3n2)CC(C)O1 (configuration not stated) | 4 | 8 | 62* | -4 | · | 1%
N=C1SCC(=O)N1c1ncc(Cc2cccc(Cl)c2)s1 | -4 | -13 | 80* | 0 | -6 | -1%
COc1cc(OC)cc(C2C(C#N)=C(N)Oc3n[nH]c(-c4cccnc4)c32)c1 (configuration not stated) | -2 | 7 | 8 | 0 | 1 | ·
Oc1ccc(-c2csc(Nc3cccc4ccccc34)n2)cc1O | 24* | -7 | 51* | -9 | 43* | -17% | IN multimer up=17*;TR-FRET interf=-83;IN-LEDGF confirm=68*
O=C(/C=C/c1ccco1)Nc1ccccc1C(=O)O | 17* | 0 | 73* | 12 | · | -2% | IN multimer up=1;TR-FRET interf=-3;IN-LEDGF confirm=33*
COc1ccc(NC(=O)CN2CCCCC2)c([N+](=O)[O-])c1 | -1 | -2 | 16 | 3 | 3 | ·
CCOc1ccc(N(CC(=O)NC2CCCC2)S(=O)(=O)c2c(C)[nH]c(=O)[nH]c2=O)cc1 | 51* | -7 | · | 9 | 4 | · | IN multimer up=1;TR-FRET interf=-2;IN-LEDGF confirm=-9
CN(/N=C/C=C/c1ccccc1)c1cc(=O)n(C)c(=O)[nH]1 | -7 | -7 | 0 | · | 3 | ·
CCc1ccc(NC(=O)COC(=O)/C=C/c2ccco2)cc1 | 27* | -2 | 2 | 2 | 32 | · | IN multimer up=2;TR-FRET interf=-9;IN-LEDGF confirm=0
COc1ccc(C(C)=NNC(=O)CNC(=O)c2ccco2)cc1 | · | · | · | 2 | · | ·
CCOc1ccc(S(=O)(=O)NCC2(N3CCCCC3)CCCCC2)cc1 | -3 | 2 | 1 | 3 | -1 | ·
O=[N+]([O-])c1ccc(C=Nn2c(C3CCCCC3)n[nH]c2=S)cc1 | · | · | · | 4 | · | ·
COc1cc(C=NO)cc(Br)c1OCc1ccc(Cl)cc1 | · | · | · | 0 | · | ·
CCc1ccccc1-n1c(SCC(=O)NC)nnc1-c1cccnc1 | 22* | 0 | -1 | 7 | · | · | IN multimer up=0;TR-FRET interf=2;IN-LEDGF confirm=-8
CC(=O)NC1=NC(=O)/C(=C/c2cc(C)n(-c3cccc(C(=O)O)c3)c2C)S1 | 31* | 14 | 131* | 6 | 67* | -11% | IN multimer up=14*;TR-FRET interf=-50;IN-LEDGF confirm=5
COC(=O)c1ccc(OCC(=O)c2ccccc2)cc1 | 11 | 13 | -1 | 2 | · | ·
CC(=NN=C(N)N)c1ccc(C)c(C)c1 | · | · | · | 1 | · | ·
CC(C)C1Nc2ccc(C(=O)O)cc2C2C=CCC21 (configuration not stated) | 17* | 14 | 58* | 4 | 10 | -5% | IN multimer up=5;TR-FRET interf=-27;IN-LEDGF confirm=24*
O=C(NN=Cc1cccc(O)c1)NC1CCCCC1 | · | · | · | 1 | · | ·
CC(=NNC(=S)NCc1ccccc1)c1ccccc1 | · | · | · | 3 | · | ·
